Laboratory results: ChEMBL document CHEMBL4190232, “Isoflavones and Rotenoids from the Leaves of Millettia oblata ssp. teitensis” (J Nat Prod, 2017)
Active and inactive are the calls of the source. No cut-off for these calls is given here.

Legend:
Mus musculus = species: Mus musculus; test: Inhibition of cap/HCV-mediated translation in mouse Krebs2 cell free extract expressing FF/HCV/IRES-Ren mRNA reporter transcript assessed as reduction in luciferase production at 20 uM after 60 mins; type: functional
In short: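 Compound stocks were 10 mM in DMSO, diluted to 200 μM in water, and tested at a final 20 μM in Krebs-2 translation extracts. The extracts were programmed with bicistronic Firefly–HCV IRES–Renilla luciferase mRNA. Reactions ran for 60 min at 30 °C, after which luciferase activities were measured.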

HepG2 = test: Cytotoxicity against human HepG2 cells assessed as reduction in cell viability by MTT assay; type: functional, cell-based
B16 = test: Cytotoxicity against mouse B16 cells assessed as reduction in cell viability by MTT assay; type: functional, cell-based
[1] = Cytotoxicity against mouse C26 cells assessed as reduction in cell viability by MTT assay; type: functional, cell-based
[2] = system: Lewis lung carcinoma cell line; test: Cytotoxicity against mouse LL/2 cells assessed as reduction in cell viability by MTT assay; type: functional, cell-based
MDA-MB-231 = test: Cytotoxicity against human MDA-MB-231 cells assessed as reduction in cell viability after 72 hrs by alamarBlue assay; type: functional, cell-based; settings: MDA-MB-231, 72 h
In short: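 MDA-MB-231 cells grown in DMEM with 10% FBS, 2 mM L-glutamine, penicillin/streptomycin, 37 °C, 5% CO2. Seeded at 10⁴ cells/well, preincubated 24 h, then compound or DMSO vehicle (0.1% or 1.0% v/v) for 72 h. Viability by Alamar Blue, absorbance at 570 nm (600 nm reference), as % of vehicle control; six replicates, at least six independent experiments.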

Compound | inhibition (Mus musculus) | IC50 (MDA-MB-231) [µM] | other results
COc1ccc2c(c1)O[C@@H]1COc3cc4c(cc3[C@@]1(O)C2=O)OCO4 | inactive | – | –
COc1ccc2c(c1)O[C@@H]1COc3cc(OC)c(OC)cc3[C@@H]1C2=O | inactive | – | –
COc1cc2c(cc1OC)[C@]1(O)C(=O)c3ccc4c(c3O[C@@H]1CO2)C=CC(C)(C)O4 [TEPHROSIN] | inactive | – | IC50 (HepG2): 1.35 to 9.85 µM; IC50 (B16): 1.35 to 9.85 µM; IC50 [1]: 1.35 to 9.85 µM; IC50 [2]: 1.35 to 9.85 µM
COc1ccc2c(c1)O[C@@H]1COc3c(cc(OC)c4c3OCO4)[C@]1(O)C2=O | inactive | – | –
CC(C)=CCOc1ccc2c(=O)c(-c3ccc4c(c3)OCO4)coc2c1 | inactive | 154 | –
COc1ccc2c(c1)O[C@@H]1COc3cc4c(cc3[C@]1(O)C2=O)OCO4 | inactive | – | –
COc1ccc(-c2coc3cc(OCC=C(C)C)ccc3c2=O)cc1 | inactive | 33.3 | –
COc1ccc2c(c1)O[C@@H]1COc3cc(OC)c(OC)cc3[C@]1(O)C2=O | inactive | – | –
COc1ccc2c(=O)c(-c3cc(OC)c4c(c3OC)OCO4)coc2c1 | inactive | 168 | –
COc1cc2c(cc1-c1coc3c(CC=C(C)C)c(OC)c(OC)cc3c1=O)OCO2 | inactive | > 235 | –
COc1ccc2c(c1)O[C@@H]1COc3cc4c(cc3[C@@H]1C2=O)OCO4 | inactive | 93.8 | –
COc1cc2c(cc1-c1coc3cc(O)ccc3c1=O)OCO2 | inactive | – | –
COc1cc2occ(-c3cc4c(cc3OC)OCO4)c(=O)c2cc1OC | inactive | – | –
COc1cc2c(cc1OC)-c1c(oc3c4c(ccc3c1=O)OC(C)(C)C=C4)CO2 [DEHYDRODEGUELIN] | inactive | – | IC50 (HepG2): 0.56 to 16 µM; IC50 (B16): 0.56 to 16 µM; IC50 [1]: 0.56 to 16 µM; IC50 [2]: 0.56 to 16 µM
